Compound activity (PubChem)
LANA-H2A inh: blockers of LANA interaction with H2A/H2B – biochemical, FP readout, HTS, primary screen. hit rate 0.6% among 320,000. cell-free LANA-H2A/H2B peptide, fluorescence polarization. inhibition, % (concentration not given with the values); in the data active = inhibition mostly above about 10%, no sharp cut-off; inactive = mostly below about 6.7%
CaV13 ICDI inh: Primary screen for inhibitors of IQ motif and Ca2+-dependent inactivation inhibitor domain binding in CACNA1D, Förster resonance energy transfer in living cells, …; HEK cells, CFP/YFP FRET ICDI-IQ, plate reader, 10 min; percent FRET-ratio fall versus neutral wells; hit rate 0.098% among 340,000; inhibition, % at 12.3 µM;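 active = mean replicate inhibition of at least 30% and at least 1% of replicates passing that level; inconclusive = only one of the two criteria is met; inactive = neither criterion is met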;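 also: 0% = median of the neutral control wells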
Runt-SMMHC FRET: inhibitors of RUNX1 Runt–CBFb-SMMHC binding, primary screen, biochemical, FRET, Cerulean-Runt, Venus-CBFb-SMMHC, uHTS. AID 1434, 2008. Cerulean-Runt/Venus-CBFb-SMMHC FRET ratio 530/480, 1 h. hit rate 0.74% among 220,000. inhibition, % at 20 µM;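 active = mean inhibition across duplicate retests at 20 µM reaching about 50%, limit read from the data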;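 also: 0% = DMSO wells and 100% = wells with excess untagged CBFb-SMMHC; inhibitors lower the FRET ratio by blocking Runt binding to CBFb-SMMHC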
Target sequence (Q01196 whole entry, looked up): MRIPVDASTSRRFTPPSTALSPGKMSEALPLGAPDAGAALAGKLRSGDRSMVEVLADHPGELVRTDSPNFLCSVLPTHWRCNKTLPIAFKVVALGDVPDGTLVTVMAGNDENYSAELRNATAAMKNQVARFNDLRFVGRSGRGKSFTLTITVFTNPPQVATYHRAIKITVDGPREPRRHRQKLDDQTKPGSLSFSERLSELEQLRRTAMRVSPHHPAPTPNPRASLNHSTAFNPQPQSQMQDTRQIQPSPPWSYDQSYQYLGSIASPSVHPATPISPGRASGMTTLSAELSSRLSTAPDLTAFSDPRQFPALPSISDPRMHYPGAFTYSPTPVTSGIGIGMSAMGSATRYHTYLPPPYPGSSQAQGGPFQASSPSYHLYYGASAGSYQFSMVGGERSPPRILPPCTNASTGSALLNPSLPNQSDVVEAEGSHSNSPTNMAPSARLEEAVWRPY
Target sequence (Q13951 whole entry, looked up): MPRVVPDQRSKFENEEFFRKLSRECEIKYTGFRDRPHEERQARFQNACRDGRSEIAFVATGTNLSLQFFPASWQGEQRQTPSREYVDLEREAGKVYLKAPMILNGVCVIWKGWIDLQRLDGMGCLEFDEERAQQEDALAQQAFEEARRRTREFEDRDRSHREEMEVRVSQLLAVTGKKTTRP
Runt-CBFb FRET: inhibitors of RUNX1 Runt–CBFb binding, primary screen, biochemical, FRET, Cerulean-Runt, Venus-CBFb, uHTS; Runt-related transcription factor 1 (Homo sapiens) + Core-binding factor subunit beta …; Cerulean-Runt/Venus-CBFb FRET ratio 530/480, 1 h; inhibition, % at 20 µM; hit rate 0.46% among 220,000; AID 1496, 2009;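 active = inhibition over about 50% at 20 µM in the single-dose screen, limit read from the data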;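 also: 0% = DMSO wells and 100% = excess unlabeled CBFb competitor control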
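Doses: 20 µM compound in 1% DMSO | Material: Cerulean-labeled Runt domain protein | Amount: Each fluorescent fusion protein 100 nM | Schedule: Two 1 h room-temperature incubations shielded from light | Measured by: FRET fluorescence | Evaluation: Loss of energy transfer signal | Controls: Unlabeled CBFb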
HDAC3 inh: HDAC3 deacetylase inhibitors, primary screen, biochemical, fluorescence, cell-free homogeneous; inhibition, % at 8.3 µM; Histone deacetylase 3 (Homo sapiens), O15379; AID 2718, 2010; hit rate 0.15% among 320,000; recombinant HDAC3, fluorogenic peptide/trypsin coupled; in the data active = inhibition above about 26%, passing the limit was not always enough; inconclusive = no clear call, values can overlap the other calls
RanGTP-Imp inh: inhibitors of RanGTP-importin-beta interaction, primary screen, biochemical, FRET, CFP-Ran, YFP-importin-beta, homogeneous; cell-free CFP-Ran/YFP-importin-beta FRET ratio; inhibition, % (test concentration not listed); hit rate 1.1% among 300,000; AID 2216, 2009;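 active = more than half of the replicate wells show a fall in the fluorescence ratio signal beyond about 16%, limit read from the data, passing the limit was not always enough; inconclusive = exactly half of the replicate wells pass the set limit; inactive = fewer than half of replicates pass the limit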;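 also: 0% = DMSO wells and 100% = Ran loaded with GDP instead of GTP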
An asterisk follows results filed as active; ? = inconclusive; / = not tested or not shown; + = active, no number. This is a sample that favours compounds with a hit; in the whole collection about 1.9% have one here.

SMILES | LANA-H2A inh | CaV13 ICDI inh | Runt-SMMHC FRET | Runt-CBFb FRET | HDAC3 inh | RanGTP-Imp inh
CC1(c2ccccc2)NC(=O)N(NC(=O)CSc2n[nH]c(N)n2)C1=O (stereo not given) | -3 | -6 | 1 | -1 | 1 | 3
CCN(CCn1cccn1)Cc1nc(-c2ccccc2)no1 | -5 | -3 | 3 | 0 | -7 | 3
O=[N+]([O-])c1cc2c(cc1/C=N/Nc1nc(Nc3ccccc3)nc(N3CCCCC3)n1)OCO2 | -4 | / | -2 | 13 | -1 | -1
CC(C)N1CC=C2C(C#N)=C(N)C(C#N)(C#N)[C@H](c3ccoc3)[C@H]2C1 | 19 | / | 60* | 49 | ? | 55*
Cn1c2ccccc2c(=O)c2ccc(C#Cc3ccc(N)cc3)cc21 | 0 | -14 | / | / | 6 | 86*
COc1ccccc1C(CNC(=O)c1ccc(S(=O)(=O)N2CCCCC2)cc1)N(C)C (stereo not given) | + | -20 | / | / | 3 | /
CC1(C)CNC(=O)c2sc(NC(=O)c3ccccc3)nc2C1 | 18* | -2 | 2 | 1 | 6 | 1
CCn1c2ccccc2c2nc3cc(OC)c(OC)cc3nc21 | 0 | 3 | 4 | 2 | 5 | 89*
CCOC(=O)C1(Cc2ccccc2C)CCCN(C(=O)CN2CCCCC2=O)C1 (stereo not given) | 2 | -5 | / | / | -3 | 0
Oc1ccc(Nc2nc(N3CCCC3)c3ccccc3n2)cc1 | 0 | -5 | 71* | 27 | -1 | -3
CC(=O)Nc1ccc(C23CC4CC(CC(C4)C2)C3)cc1 | -1 | -6 | / | / | -6 | 26*
Cc1ccc(CCN2CC(C(=O)NC3CCCCC3)CC2=O)cc1 (stereo not given) | 22* | -2 | / | / | 1 | -3
COc1cccc(N2CCN(S(=O)(=O)c3ccc4ccccc4c3)CC2)c1 | / | -6 | / | / | / | /
COc1cccc(OCCNC(=O)c2ccc(C)cc2)c1 | -1 | -4 | / | / | 16 | 5
CN(Cc1ccccc1)C(=O)COC(=O)C12CC3CC(CC(Br)(C3)C1)C2 | -3 | -3 | / | / | 12 | /
CC(=O)Nc1ccc(OCCCNC(=O)c2c(-c3ccccc3)noc2C)cc1 | 3 | -5 | 2 | -2 | 8 | ?
CC(=O)OC/C=C(\C)CCC=C(C)C | -2 | / | / | / | -2 | /
COc1cc2c(cc1OC)CN(Cc1ccc(C)cc1)CC2 | 0 | 6 | / | / | -1 | ?
COCCNC(=O)c1c(N)n(/N=C/c2ccc(F)cc2)c2nc3ccccc3nc12 | 5 | -21 | 25 | -4 | 1 | ?
Cc1ccc(S(=O)(=O)c2cc3c(=O)n4ccccc4nc3n(Cc3ccco3)c2=N)cc1C | 2 | / | -14 | 14 | -16 | 76*
CCCCCCC1(C)NC(=S)N(c2ccccc2)N1 (stereo not given) | 13* | 5 | -1 | 10 | ? | -3
CCN1CCc2c(sc(NC(=O)CN3C(=O)c4ccccc4C3=O)c2C(N)=O)C1 | -3 | -2 | 102* | 62* | 7 | -4
O=C(Cc1cccs1)Nc1cc(S(=O)(=O)N2CCCCC2)ccc1Cl | 82* | -5 | / | / | -1 | /
O=C(c1cccnc1)n1nc(NCc2ccccc2)nc1NCc1ccccc1 | 0 | -7 | 0 | -5 | 10 | -2
O=C(CN1C(=O)NC2(CCCCC2)C1=O)Nc1ccccc1N1CCCC1 | 3 | -6 | / | / | 3 | 2
SMILES | LANA-H2A inh | CaV13 ICDI inh | Runt-SMMHC FRET | Runt-CBFb FRET | HDAC3 inh | RanGTP-Imp inh
COc1cccc2sc(N3CCN(C(=O)c4cccs4)CC3)nc12 | 0 | -5 | / | / | 1 | 0
COC(=O)C1=CN(Cc2ccc(OC)c(OC)c2)C=C(C(=O)OC)C1c1cccc(F)c1 | 0 | 79* | / | / | -10 | ?
NNC(=O)/C(=C/c1cccs1)NC(=O)c1ccccc1Cl | 1 | -18 | 0 | -1 | 5 | -4
O=c1c2ccccc2sn1-c1ccccc1 | -4 | -8 | 57* | 32 | 49* | 3
N=c1n(CCCOc2ccc(F)cc2)c2ccccc2n1CC(N)=O | -5 | -5 | 1 | -1 | -7 | 2
CCc1ccc(CNC(=O)CN2C(=O)COc3ccccc32)cc1 | 12* | -7 | 7 | -1 | -3 | -2
CCC/C=C(\CCC)C(NS(=O)(=O)c1ccc(C(F)(F)F)cc1)c1ccccc1 (stereo not given) | 0 | / | -5 | -2 | 27* | 2
Cc1ccc(C(=O)N2C(=O)c3cccc(N)c3C2=O)o1 | 20* | -7 | -35 | -16 | 7 | -3
C=CCc1cccc(/C=N/n2c(C)nnc2C)c1O | -7 | -5 | -41 | -8 | -1 | -4
CN(C)C1=NC[C@H](Cc2ccccc2)N1CCCC1CCCC1 | -3 | -9 | / | / | 2 | /
COC(=O)c1ccc(C2C(C#N)=C(C)NC3=C2C(=O)CC(C)(C)C3)cc1 (stereo not given) | -4 | -7 | 81* | 27 | -3 | 5
O=C(O/N=C(/c1ccccc1)c1ccncc1)c1ccc(F)cc1 | -3 | -4 | 1 | -2 | 31* | 0
Cc1cc(C)n(-c2ccc(NC(=O)C3CCCCN3C(=O)c3ccoc3)cc2)n1 (stereo not given) | 55* | / | / | / | -2 | 6
COCCNC(=O)c1cc(-c2cccs2)on1 | 1 | -6 | -2 | 1 | -1 | 1
COc1ncccc1-c1nnn(-c2ccc(F)cc2)n1 | 1 | -4 | -1 | -1 | -1 | 9
CC(C(=O)Nc1ccccc1C(F)(F)F)N1CCN(C)CC1 (stereo not given) | 1 | -8 | / | / | 1 | 3
COc1cccc(C2C(C#N)=C(N)Oc3cc(C)oc(=O)c32)c1OC (stereo not given) | 1 | -4 | -2 | -2 | 1 | -1
Cc1ccc(N(CC(=O)Nc2cc(Cl)ccc2Oc2ccccc2)S(C)(=O)=O)cc1C | -4 | -5 | -1 | 1 | 27* | 4
CCCc1cc(=O)oc2c(C)c(OS(C)(=O)=O)ccc12 | 3 | / | / | / | 4 | 0
O=C(COC(=O)Cc1c[nH]c2ccccc12)Nc1cccc2ccccc12 | 14* | -7 | -4 | 1 | 1 | 4
